Measurements from ChEMBL document CHEMBL1145831 (J Med Chem, 2003).

What was measured:
[1] = system: CCRF-CEM; test: In vitro growth inhibitory activity in the human CCRF-CEM leukemia cell line.; type: functional, cell-based
How it was run: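 CCRF-CEM human leukemia cells in log phase, 4.8 × 10⁴ cells per 2 mL well. Medium was RPMI-1640 with 10% dialyzed FBS and 25 mM HEPES. Compounds were serially diluted 1:3 in DMSO and added to duplicate wells, with DMSO-only controls, at 0.5% final DMSO. Cells were exposed 72 h at 37 °C in humidified 5% CO₂, then counted. IC50 in nM.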

[2] = system: Mus musculus; test: In vivo antitumor activity against murine pancreatic adenocarcinoma and measured as % weight loss on a schedule of 10-14 days and at a total dose of 41 mg/kg; type: functional
How it was run: (§1)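 Body weight loss was tracked in mice implanted with the Panc-03 murine pancreatic adenocarcinoma. Injections were given within 20 min of aqueous preparation from stock solutions, with chlorohydrins acidified using 0.05% citric acid.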

[3] = system: Mus musculus; test: Ratio of the median tumor weight in the treatment group over the median tumor weight in the control group on a schedule of 10-14 days and at a total dose of 41 mg/kg; type: functional
How it was run: (§2)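 Mice bearing the drug-sensitive murine pancreatic adenocarcinoma Panc-03. Dosing solutions were made in water from stock solutions and injected within 20 min of preparation; chlorohydrins were acidified with 0.05% citric acid. T/C (%) = median tumor weight of the treated group ÷ median tumor weight of controls × 100, calculated when control median tumor weight reached 1 g.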

[4] = system: Mus musculus; test: Log cell kill of tumor bearing mice on a schedule of 10-14 days and at a total dose of 41 mg/kg; type: functional, organism-based; set-up: dose 41 mg/kg
How it was run: (§3)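 Panc-03 murine pancreatic adenocarcinoma in mice. Aqueous dosing solutions were prepared from stocks and injected within 20 min; chlorohydrins were acidified with 0.05% citric acid. Log cell kill was calculated from tumor growth delay, the difference in days between treated and control animals to reach 1000 mg tumor weight.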

[5] = system: Mus musculus; test: In vivo antitumor activity against murine pancreatic adenocarcinoma and measured as number of deaths on a schedule of 10-14 days and at a total dose of 41 mg/kg; type: ADME, organism-based; set-up: dose 41 mg/kg
How it was run: (§4)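 Mice bearing drug-sensitive murine pancreatic adenocarcinoma Panc-03 were dosed on the listed days at the listed total doses. Dosing solutions were made in water from stock solutions and injected within 20 min. Chlorohydrin solutions were acidified with 0.05% citric acid. Tolerance was recorded as body weight loss and number of deaths.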

[6] = system: Mus musculus; test: In vivo antitumor activity against murine pancreatic adenocarcinoma and measured as number of deaths on a schedule of 3,4,6 days and at a total dose of 6 mg/kg; type: ADME, organism-based; set-up: dose 6 mg/kg; conditions: 144 h; how it was run: as §4
[7] = system: Mus musculus; test: Ratio of the median tumor weight in the treatment group over the median tumor weight in the control group on a schedule of 3,4,6,10 days and at a total dose of 3.5 mg/kg; type: functional
How it was run: (§5)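 Panc-03 murine pancreatic adenocarcinoma in mice, with injectable solutions prepared in water from stock and given within 20 min; chlorohydrins were acidified with 0.05% citric acid. %T/C is median tumor weight of the treated group over that of the control group × 100, calculated when control median tumor weight reaches 1 g. T/C ≤ 42% is taken as significant activity.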

[8] = system: Mus musculus; test: In vivo antitumor activity against murine pancreatic adenocarcinoma and measured as number of deaths on a schedule of 3,4,6,10 days and at a total dose of 3.5 mg/kg; type: ADME, organism-based; set-up: dose 3.5 mg/kg; conditions: 240 h; how it was run: as §4
[9] = system: Mus musculus; test: In vivo antitumor activity against murine pancreatic adenocarcinoma and measured as % weight loss on a schedule of 3,4,6 days and at a total dose of 6 mg/kg; type: functional; how it was run: as §4
[10] = system: Mus musculus; test: In vivo antitumor activity against murine pancreatic adenocarcinoma and measured as number of deaths on a schedule of 3,4,6 days and at a total dose of 12 mg/kg; type: ADME, organism-based; set-up: dose 12 mg/kg; conditions: 144 h; how it was run: as §4
[11] = system: Mus musculus; test: In vivo antitumor activity against murine pancreatic adenocarcinoma and measured as % weight loss on a schedule of 3,4,6 days and at a total dose of 12 mg/kg; type: functional; how it was run: as §4
[12] = system: Mus musculus; test: In vivo antitumor activity against murine pancreatic adenocarcinoma and measured as % weight loss on a schedule of 3,4,6,10 days and at a total dose of 3.5 mg/kg; type: functional; how it was run: as §4
[13] = system: Mus musculus; test: Ratio of the median tumor weight in the treatment group over the median tumor weight in the control group on a schedule of 3,8days and at a total dose of 16 mg/kg; type: functional; how it was run: as §2
[14] = system: Mus musculus; test: Log cell kill of tumor bearing mice on a schedule of 3,8days and at a total dose of 16 mg/kg; type: functional, organism-based; set-up: dose 16 mg/kg; how it was run: as §3
[15] = system: Mus musculus; test: In vivo antitumor activity against murine pancreatic adenocarcinoma and measured as number of deaths on a schedule of 3,8days and at a total dose of 16 mg/kg; type: ADME, organism-based; set-up: dose 16 mg/kg; conditions: 192 h; how it was run: as §4
[16] = system: Mus musculus; test: In vivo antitumor activity against murine pancreatic adenocarcinoma and measured as % weight loss on a schedule of 3,8days and at a total dose of 16 mg/kg; type: functional; how it was run: as §1
[17] = system: Mus musculus; test: Ratio of the median tumor weight in the treatment group over the median tumor weight in the control group on a schedule of 3-10 days and at a total dose of 32 mg/kg; type: functional; how it was run: as §5
[18] = system: Mus musculus; test: Ratio of the median tumor weight in the treatment group over the median tumor weight in the control group on a schedule of 3-9 days and at a total dose of 42 mg/kg; type: functional; how it was run: as §5
[19] = system: Mus musculus; test: In vivo antitumor activity against murine pancreatic adenocarcinoma and measured as % weight loss on a schedule of 3-10 days and at a total dose of 32 mg/kg; type: functional; how it was run: as §4
[20] = system: Mus musculus; test: In vivo antitumor activity against murine pancreatic adenocarcinoma and measured as number of deaths on a schedule of 3-9 days and at a total dose of 42 mg/kg; type: ADME, organism-based; set-up: dose 42 mg/kg; how it was run: as §4
[21] = system: Mus musculus; test: In vivo antitumor activity against murine pancreatic adenocarcinoma and measured as number of deaths on a schedule of 3-10 days and at a total dose of 32 mg/kg; type: ADME, organism-based; set-up: dose 32 mg/kg; how it was run: as §4
[22] = system: Mus musculus; test: In vivo antitumor activity against murine pancreatic adenocarcinoma and measured as % weight loss on a schedule of 3-9 days and at a total dose of 42 mg/kg; type: functional; how it was run: as §4

SMILES | IC50 [1] [nM] | other results
COc1ccc(C[C@H]2NC(=O)/C=C/C[C@@H]([C@H](C)[C@H]3O[C@@H]3c3ccc(CC(=O)O)cc3)OC(=O)[C@H](CC(C)C)OC(=O)C(C)(C)CNC2=O)cc1Cl | 0.79 | 
CC(=O)O[C@H]1C(=O)[C@@]2(C)[C@H]([C@H](OC(=O)c3ccccc3)[C@]3(O)C[C@H](OC(=O)[C@H](O)[C@@H](NC(=O)c4ccccc4)c4ccccc4)C(C)=C1C3(C)C)[C@]1(OC(C)=O)CO[C@@H]1C[C@@H]2O [PACLITAXEL] |  | Weight loss [2]: -5%; T/C [3]: 0%; Log kill [4]: 4.2; Death [5]: 0
COc1ccc(C[C@H]2NC(=O)/C=C/C[C@@H]([C@H](C)[C@@H](O)[C@@H](Cl)c3ccc(CNCCN)cc3)OC(=O)[C@H](CC(C)C)OC(=O)C(C)(C)CNC2=O)cc1Cl | 0.092 | 
CCN(CC)Cc1ccc([C@H]2O[C@@H]2[C@@H](C)[C@@H]2C/C=C/C(=O)N[C@H](Cc3ccc(OC)c(Cl)c3)C(=O)NCC(C)(C)C(=O)O[C@@H](CC(C)C)C(=O)O2)cc1 | 0.003 | 
COc1ccc(C[C@H]2NC(=O)/C=C/C[C@@H]([C@H](C)[C@H]3O[C@@H]3c3cccc(C)c3)OC(=O)[C@H](CC(C)C)OC(=O)C(C)(C)CNC2=O)cc1Cl | 0.15 | 
COc1ccc(C[C@H]2NC(=O)/C=C/C[C@@H]([C@H](C)[C@H]3O[C@@H]3c3cc(C)ccc3C)OC(=O)[C@H](CC(C)C)OC(=O)C(C)(C)CNC2=O)cc1Cl | 2 | 
COc1ccc(C[C@H]2NC(=O)/C=C/C[C@@H]([C@H](C)[C@H]3O[C@@H]3c3ccc(CO)cc3)OC(=O)[C@H](CC(C)C)OC(=O)C(C)(C)CNC2=O)cc1Cl | 0.004 | Death [6]: 1; T/C [7]: 14%; Death [8]: 0; Weight loss [9]: -19.5%; Death [10]: 4; Weight loss [11]: -18.4%; Weight loss [12]: 10.5%
COc1ccc(C[C@H]2NC(=O)/C=C/C[C@@H]([C@H](C)/C=C/c3ccc(CO)cc3)OC(=O)[C@H](CC(C)C)OC(=O)C(C)(C)CNC2=O)cc1Cl | 0.79 | 
COc1ccc(C[C@H]2NC(=O)/C=C/C[C@@H]([C@H](C)[C@@H](O)[C@@H](Cl)c3ccc(COC(=O)C(C)(C)CN)cc3)OC(=O)[C@H](CC(C)C)OC(=O)C(C)(C)CNC2=O)cc1Cl | 0.004 | 
COc1ccc(C[C@H]2NC(=O)/C=C/C[C@@H]([C@H](C)[C@H]3O[C@@H]3c3ccc(COC(=O)CNC(=O)OC(C)(C)C)cc3)OC(=O)[C@H](CC(C)C)OC(=O)C(C)(C)CNC2=O)cc1Cl | 0.0055 | 
COc1ccc(C[C@H]2NC(=O)/C=C/C[C@@H]([C@H](C)/C=C/c3cc(C)ccc3C)OC(=O)[C@H](CC(C)C)OC(=O)C(C)(C)CNC2=O)cc1Cl | 440 | 
COc1cccc2c1C(=O)c1c(O)c3c(c(O)c1C2=O)C[C@@](O)(C(=O)CO)C[C@@H]3O[C@H]1C[C@H](N)[C@H](O)[C@H](C)O1 [DOXORUBICIN] |  | T/C [13]: 16%; Log kill [14]: 1.5; Death [15]: 0; Weight loss [16]: -12%
COc1ccc(C[C@H]2NC(=O)/C=C/C[C@@H]([C@H](C)[C@H]3O[C@@H]3c3ccccc3)OC(=O)[C@H](CC(C)C)OC(=O)C(C)(C)CNC2=O)cc1Cl [CRYPTOPHYCIN 52] | 0.022 | T/C [17]: 3%; T/C [18]: 1%; Weight loss [19]: 1.6%; Death [20]: 3; Death [21]: 0; Weight loss [22]: -9.6%
CCN(CC)Cc1ccc([C@H](Cl)[C@H](O)[C@@H](C)[C@@H]2C/C=C/C(=O)N[C@H](Cc3ccc(OC)c(Cl)c3)C(=O)NCC(C)(C)C(=O)O[C@@H](CC(C)C)C(=O)O2)cc1 | 0.005 | 
COc1ccc(C[C@H]2NC(=O)/C=C/C[C@@H]([C@H](C)[C@@H](O)[C@@H](Cl)c3ccc(C)c(C)c3)OC(=O)[C@H](CC(C)C)OC(=O)C(C)(C)CNC2=O)cc1Cl | 0.6 | 
COc1ccc(C[C@H]2NC(=O)/C=C/C[C@@H]([C@H](C)[C@@H]3O[C@H]3c3cc(C)ccc3C)OC(=O)[C@H](CC(C)C)OC(=O)C(C)(C)CNC2=O)cc1Cl | 100 | 
COc1ccc([C@H]2O[C@@H]2[C@@H](C)[C@@H]2C/C=C/C(=O)N[C@H](Cc3ccc(OC)c(Cl)c3)C(=O)NCC(C)(C)C(=O)O[C@@H](CC(C)C)C(=O)O2)cc1 | 0.28 | 
COc1ccc(C[C@H]2NC(=O)/C=C/C[C@@H]([C@H](C)/C=C/c3csc(C)n3)OC(=O)[C@H](CC(C)C)OC(=O)C(C)(C)CNC2=O)cc1Cl | 460 | 
COc1ccc(C[C@H]2NC(=O)/C=C/C[C@@H]([C@H](C)[C@@H](O)[C@@H](Cl)c3ccc(OC(=O)C(C)(C)CN)cc3)OC(=O)[C@H](CC(C)C)OC(=O)C(C)(C)CNC2=O)cc1Cl | 0.79 | 
COc1ccc(/C=C/[C@@H](C)[C@@H]2C/C=C/C(=O)N[C@H](Cc3ccc(OC)c(Cl)c3)C(=O)NCC(C)(C)C(=O)O[C@@H](CC(C)C)C(=O)O2)cc1 | 12 | 
COc1ccc(C[C@H]2NC(=O)/C=C/C[C@@H]([C@H](C)/C=C/c3ccc(C)c(C)c3)OC(=O)[C@H](CC(C)C)OC(=O)C(C)(C)CNC2=O)cc1Cl | 70 | 
COc1ccc(C[C@H]2NC(=O)/C=C/C[C@@H]([C@H](C)/C=C/c3ccc(O)cc3)OC(=O)[C@H](CC(C)C)OC(=O)C(C)(C)CNC2=O)cc1Cl | 4 | 
COC(=O)c1ccc([C@H](Cl)[C@H](O)[C@@H](C)[C@@H]2C/C=C/C(=O)N[C@H](Cc3ccc(OC)c(Cl)c3)C(=O)NCC(C)(C)C(=O)O[C@@H](CC(C)C)C(=O)O2)cc1 | 0.037 | 
COc1ccc(C[C@H]2NC(=O)/C=C/C[C@@H]([C@H](C)[C@@H]3O[C@H]3c3ccc(CO)cc3)OC(=O)[C@H](CC(C)C)OC(=O)C(C)(C)CNC2=O)cc1Cl | 0.29 | 
COc1ccc(C[C@H]2NC(=O)/C=C/C[C@@H]([C@H](C)/C=C/c3cccc(C)c3)OC(=O)[C@H](CC(C)C)OC(=O)C(C)(C)CNC2=O)cc1Cl | 25 | 
COc1ccc(C[C@H]2NC(=O)/C=C/C[C@@H]([C@H](C)[C@@H](O)[C@@H](Cl)c3ccc(CNC(=O)CN(C)C(=O)OC(C)(C)C)cc3)OC(=O)[C@H](CC(C)C)OC(=O)C(C)(C)CNC2=O)cc1Cl | 0.02 | 
COc1ccc(C[C@H]2NC(=O)/C=C/C[C@@H]([C@H](C)[C@H]3O[C@@H]3c3ccc(CN4CCN(C(=O)OC(C)(C)C)CC4)cc3)OC(=O)[C@H](CC(C)C)OC(=O)C(C)(C)CNC2=O)cc1Cl | 0.001 | 
COc1ccc(C[C@H]2NC(=O)/C=C/C[C@@H]([C@H](C)[C@H]3O[C@@H]3c3ccc(C)c(C)c3)OC(=O)[C@H](CC(C)C)OC(=O)C(C)(C)CNC2=O)cc1Cl | 0.05 | 
CNCC(=O)NCc1ccc([C@H](Cl)[C@H](O)[C@@H](C)[C@@H]2C/C=C/C(=O)N[C@H](Cc3ccc(OC)c(Cl)c3)C(=O)NCC(C)(C)C(=O)O[C@@H](CC(C)C)C(=O)O2)cc1 | 0.04 | 
